The values below come from ChEMBL document CHEMBL1146386, “Design, synthesis, and preliminary in vitro and in silico antiviral activity of [4,7]phenantrolines and 1-oxo-1,4-dihydro-[4,7]phenantrolines against single-stranded positive-sense RNA genome viruses” (Bioorg Med Chem, 2007).

Each structure is given as a SMILES string. The source made the active and inactive calls. No cut-off for these calls is given here. A value given as a limit tells only on which side of the number the result lay.

One series concerns Enterovirus C. Kind of series: Antiviral activity against Poliovirus Sb1 in Vero 76 cells after 2 days by plaque reduction assay. In kind it is functional, organism-based. Conditions: 48 h. In short, it runs like this:
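Vero 76 monolayers (2×10^5 cells/well, grown overnight) infected with Sabin strain at 50-100 PFU/well. Unabsorbed virus removed, then DMEM with 1% inactivated FCS and 0.75% methyl cellulose added, with or without serial compound dilutions (100 mM DMSO stock diluted in medium). Held 2 days at 37 °C, then fixed and stained with ethanol/crystal violet and plaques counted. EC50 (50% plaque reduction) by linear regression; mean of three determinations.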
On the technique in general: Plaque reduction counts the foci of infection that form in a cell layer.

Series [1] has as its system Vesicular stomatitis virus. The experiment in a line: Antiviral activity against VSV. The series is classed as functional, organism-based.
Series [2] has as its system Respiratory syncytial virus. The experiment in a line: Antiviral activity against RSV. The series is classed as functional, organism-based.
Series [3] in a line: Cytotoxicity against MDBK cells after 48 to 120 hrs by MTT method. The series is classed as cell-based, Bos taurus. Conditions: cattle. The method, boiled down:
(§1)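 Cells placed in maintenance medium at initial 1×10^6 (BHK) or 6×10^5 (MDBK) cells/mL, with or without serial compound dilutions, run in parallel with antiviral tests. Viability by MTT after 48–120 h at 37 °C, humidified 5% CO2; CC50 = concentration reducing mock-infected cell viability by 50%; mean of three determinations.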

Series [4] deals with Bovine viral diarrhea virus 1. The experiment in a line: Antiviral activity against BVDV in MDBK cells assessed as inhibition of virus-induced cytopathogenicity after 2 to 3 days by MTT method. The series is classed as functional, organism-based. Conditions: Bovine viral diarrhea virus isolates and strains. The method, boiled down:
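MDBK cells seeded 2.5×10^4 cells/well, grown overnight to confluence at 37 °C, 5% CO2; infected at moi 0.01 in serum-free medium; after 1 h, MEM Earle's with 1% inactivated FCS ± serial compound dilutions (DMSO stock diluted in medium) added. Viability read by MTT after 2-3 days at 37 °C; EC50 = 50% protection from cytopathogenicity; mean of three determinations.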
Background: Damage to the host cells serves as the signal in cytopathic effect assays.

Series [5] is described as follows: Cytotoxicity against BHK1 cells after 48 to 120 hrs by MTT method. The series is classed as cell-based, Mesocricetus auratus. Conditions: hamster. The method, boiled down: as §1
Background: Tetrazolium dyes change colour on reduction, which living cells bring about.

In a further series the test system is Yellow fever virus. Kind of series: Antiviral activity against YFV in BHK1 cells assessed as inhibition of virus-induced cytopathogenicity after 2 to 3 days by MTT method. The series is classed as functional, organism-based.
Series [6] in a line: Cytotoxicity against Vero 76 cells after 48 to 120 hrs by MTT method. Conditions: chlorocebus sabaeus. The series is classed as cell-based.
Another series relates to Coxsackievirus B2. The experiment in a line: Antiviral activity against CVB2 in Vero 76 cells after 3 days by plaque reduction assay. In kind it is functional, organism-based. Conditions: Enterovirus B, 72 h. In short, it runs like this:
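Vero 76 cells seeded 2×10^5 cells/well, confluent overnight; infected to give 50-100 PFU/well; unadsorbed virus removed, then DMEM with 1% inactivated FCS and 0.75% methyl cellulose ± serial dilutions added. After 3 days at 37 °C, fixed and stained with 50% ethanol/0.8% crystal violet in PBS; plaques counted; EC50 by linear regression.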

Series [7] is described as follows: Cytotoxicity against human MT4 cells after 96 hrs by MTT method. The series is classed as cell-based. In short, it runs like this: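 Exponentially growing MT-4 cells (CD4+ T-cells carrying integrated HTLV-1) seeded at 1×10^5 cells/mL in RPMI-1640 with 10% FCS, penicillin and streptomycin, with or without serial compound dilutions; 96 h at 37 °C, humidified 5% CO2. Viability by MTT; value = concentration reducing proliferation by 50%, untreated controls undergoing at least three rounds of multiplication.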

Series [8] has as its system Human immunodeficiency virus 1. Kind of series: Antiviral activity against HIV1 in MT4 cells by plaque reduction assay. In kind it is functional, organism-based. Conditions: Human immunodeficiency virus 1, MT4.
A further series concerns Reovirus sp. The experiment in a line: Antiviral activity against Reovirus. In kind it is functional, organism-based.

Consider `Clc1c(Cl)c2nccc(Cl)c2c2cccnc12`, for which the concentration for a half-maximal effect (EC50) (in general, the concentration that produces a half-maximal response) with Enterovirus C was over 100 µM; in [4], over 54 µM; with Yellow fever virus, over 100 µM; in the series on Coxsackievirus B2, over 100 µM; in [8], over 6.4 µM. For the same compound, the result (in series [1]; in series [2]; with Reovirus sp.) was inactive. Further, the CC50 – broadly, the concentration that lowers cell viability or growth by half – in series [3] was 54 µM; in [5], over 100 µM; in [6] it was over 100 µM. Also, the CC50 at 96 h in series [7] stood at 6.4 µM.

`CCOC(=O)c1c[nH]c2c(Cl)c(Cl)c3ncccc3c2c1=O`: the EC50 with Enterovirus C was over 90 µM; in series [4], 35 µM; with Yellow fever virus it was over 25 µM; in the series with Coxsackievirus B2, over 90 µM; in [8] it was over 32 µM. Further, the outcome (in series [1]; in series [2]; with Reovirus sp.) was inactive. For the same compound, the values for the half-maximal cytotoxic concentration (CC50) in series [3], in [5] and in series [6] were over 100 µM, 25 µM and 90 µM, respectively. The compound further showed a CC50 at 96 h in series [7] of 32 µM.

`Nc1ccnc2c(Cl)c(Cl)c3ncccc3c12`: the EC50 was 14 µM in the series on Enterovirus C; at least 24 µM in series [4]; over 11 µM in the series on Yellow fever virus; 2 µM in the series with Coxsackievirus B2; over 7.2 µM in [8]. In addition, the result (in series [1]; in series [2]; with Reovirus sp.) was inactive. Further, the cytotoxic concentration (CC50) in series [3] turned out to be 24 µM; in series [5], 11 µM; in series [6] it was 40 µM. Also, the CC50 at 96 h in [7] was determined as 7.2 µM.

As to `O=C(O)c1c[nH]c2c(Cl)c(Cl)c3ncccc3c2c1=O`, the concentration giving a half-maximal response (EC50) with Enterovirus C was 85 µM; in series [4] it was over 100 µM; with Yellow fever virus, over 23 µM; with Coxsackievirus B2, over 100 µM; in series [8] it was over 100 µM. Moreover, the outcome (in series [1]; in series [2]; in the series on Reovirus sp.) was inactive. Also, the cytotoxic concentration (CC50) was over 100 µM in series [3], 23 µM in [5] and 100 µM in [6]. The compound also yielded a CC50 at 96 h in series [7] of over 100 µM.

Regarding `O=c1cc[nH]c2c(Cl)c(Cl)c3ncccc3c12`, the EC50 in the series with Enterovirus C is over 80 µM; in series [4], 16 µM; in the series with Yellow fever virus, over 100 µM; in the series with Coxsackievirus B2, over 80 µM; in series [8] it was over 47 µM. The result (in series [1]; in [2]; in the series on Reovirus sp.) was inactive. Moreover, the half-maximal cytotoxic concentration (CC50) is over 100 µM in series [3], over 100 µM in series [5] and 80 µM in series [6]. Also, it took 47 µM to reach half-maximal cytotoxicity in [7] (CC50 at 96 h).

Turning to `c1cnc2ccc3ncccc3c2c1`, the EC50 in the series on Enterovirus C was over 80 µM; in [4] it was 17 µM; in the series on Yellow fever virus, over 100 µM; in the series with Coxsackievirus B2 it was over 80 µM; in series [8] it was over 61 µM. Further, the result (in [1]; in series [2]; in the series on Reovirus sp.) was inactive. The CC50 in series [3] is over 100 µM; in series [5], over 100 µM; in series [6], 80 µM. Half-maximal cytotoxicity in series [7] (CC50 at 96 h) was put at 61 µM.

`CCOc1ccnc2c(Cl)c(Cl)c3ncccc3c12`: the EC50 with Enterovirus C was 11 µM; in series [4], 25 µM; in the series with Yellow fever virus, over 25 µM; in the series on Coxsackievirus B2 it was 2 µM; in series [8], over 100 µM. Moreover, the result (in series [1]; in series [2]; with Reovirus sp.) was inactive. For the same compound, the CC50 in [3] came out at 64 µM; in series [5] it was 25 µM; in series [6], 75 µM. In series [7], this compound displayed a 50% cytotoxic concentration (CC50) at 96 h of over 100 µM.

As for `O=c1cc[nH]c2ccc3ncccc3c12`, the EC50 with Enterovirus C was over 100 µM; in series [4], 95 µM; with Yellow fever virus it was over 66 µM; with Coxsackievirus B2, over 100 µM; in series [8] it was over 100 µM. For the same compound, the result (in series [1]; in series [2]; with Reovirus sp.) was inactive. In addition, the figures for the CC50 in series [3], in [5] and in series [6] were over 100 µM, 66 µM and over 100 µM, respectively. For the same compound, the half-maximal cytotoxic concentration (CC50) at 96 h in series [7] is over 100 µM.

For `Clc1c(Cl)c2ncccc2c2cccnc12`, the EC50 in the series with Enterovirus C was 6 µM; in [4], 16 µM; in the series with Yellow fever virus, over 100 µM; in the series on Coxsackievirus B2, 11 µM; in series [8], over 24 µM. Moreover, the outcome (in series [1]; in series [2]; with Reovirus sp.) was inactive. Besides, the CC50 was over 100 µM in series [3], over 100 µM in [5] and 25 µM in series [6]. In series [7], this compound registered a cytotoxic concentration (CC50) at 96 h of 24 µM.

Take `CC(=O)Nc1ccnc2c(Cl)c(Cl)c3ncccc3c12`: the concentration giving a half-maximal response (EC50) is 21 µM in the series with Enterovirus C; 22 µM in [4]; over 18 µM with Yellow fever virus; 2 µM in the series on Coxsackievirus B2; over 13 µM in series [8]. Further, the result (in series [1]; in [2]; with Reovirus sp.) was inactive. Moreover, the CC50 in series [3] turned out to be 32 µM; in series [5], 18 µM; in series [6], 50 µM. This compound registered a cytotoxic concentration (CC50) at 96 h in series [7] of 13 µM.

`CCOc1ccnc2ccc3ncccc3c12`: the EC50 in the series with Enterovirus C is 17 µM; in series [4], 6 µM; in the series with Yellow fever virus, over 35 µM; in the series with Coxsackievirus B2, 5 µM; in series [8], over 56 µM. The outcome (in [1]; in series [2]; in the series with Reovirus sp.) was inactive. The values for the cytotoxic concentration (CC50) in [3], in series [5] and in series [6] were 64 µM, 35 µM and 80 µM, respectively. Besides, in series [7], the midpoint of cytotoxicity, the CC50 at 96 h, lay at 56 µM.

Regarding `Nc1ccnc2ccc3ncccc3c12`, the 50% effective concentration (EC50) with Enterovirus C was over 90 µM; in [4], 9 µM; in the series on Yellow fever virus, over 100 µM; in the series with Coxsackievirus B2 it was over 90 µM; in series [8], over 50 µM. Also, the result (in [1]; in [2]; in the series on Reovirus sp.) was inactive. In addition, the CC50 in series [3] was 63 µM; in series [5] it was over 100 µM; in series [6], 90 µM. Further, in [7], the cytotoxic concentration (CC50) at 96 h was determined as 50 µM.
